Assay outcomes deposited in PubChem BioAssay by several laboratories.
An excerpt weighted towards active compounds, which were near 3.1% of everything screened.
ATG4B inhibitor = ATG4B protease inhibitors, primary screen, biochemical, fluorescence, uHTS; Cysteine protease ATG4B (Homo sapiens), Q9Y4P1; ATG4B cleavage of LC3-PLA2, NBD-HPC fluorescence, 1 h; inhibition, % at 8.33 µM; actives 0.51% (n = 340,000); AID 504462, 2011; in the data active means inhibition above about 40%
CSN inh = inhibitors of CSN-mediated cullin deneddylation, primary screen, biochemical, fluorescence polarization, uHTS; AID 651999, 2013; COP9 signalosome complex subunit 5 (Homo sapiens), Q92905; actives 0.38% (n = 360,000); Purified CSN, SCF-Nedd8-OG deneddylation; inhibition, % at 12.5 µM;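 active means pattern-corrected inhibition above about 35%, with an unprinted fluorescence ratio check between 0.5 and 1.5, limit read from the data, passing the limit was not always enough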;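 further: 0% = enzyme with substrate and 100% = substrate without enzyme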
Target sequence (Q92905 whole entry, looked up, one chain of several): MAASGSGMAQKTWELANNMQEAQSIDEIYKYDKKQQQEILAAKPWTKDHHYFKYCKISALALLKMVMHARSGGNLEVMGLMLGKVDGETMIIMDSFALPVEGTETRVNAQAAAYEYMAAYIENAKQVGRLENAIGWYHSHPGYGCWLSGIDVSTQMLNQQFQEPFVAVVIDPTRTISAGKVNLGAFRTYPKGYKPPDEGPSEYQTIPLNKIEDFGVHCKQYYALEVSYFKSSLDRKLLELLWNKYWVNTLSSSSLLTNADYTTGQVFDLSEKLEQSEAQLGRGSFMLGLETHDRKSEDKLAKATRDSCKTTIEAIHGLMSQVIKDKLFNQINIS
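Material: purified human Csn5 enzyme expressed in HEK293T cells / Medium: Tris buffer pH 7.5, NaCl, DTT, Tween-20, trehalose, ovalbumin / Compound dosing: 12.5 µM single point / Schedule: 90 min incubation of compound, enzyme and substrate at room temperature / Signal: fluorescence polarization of the substrate / Control set: no-enzyme wells high, enzyme-with-substrate wells low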
LEDGF integ inh = blockers of LEDGF/p75-dependent integrase strand transfer – biochemical, TR-FRET, high throughput, primary screen; HIV-1 integrase (with human LEDGF/p75); TR-FRET IN-LEDGF/p75 DNA integration, Eu/Cy5; inhibition, % at 3.7 µM; actives 0.64% (n = 370,000);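 active means inhibition above the screen-wide mean plus 3 SD, cut at about 13% in these data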;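 further: signal is the Cy5 over europium emission ratio at 671 and 618 nm; 0% = plate median of compound wells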
MBD2 inh = inhibitors of MBD2 binding to methylated DNA, primary screen, biochemical, TR-FRET, DNA-binding domain, human | Methyl-CpG-binding domain protein 2 (Homo sapiens), Q9UBB5 | MBD2 binding to methylated oligonucleotide | inhibition, % at 4.4 µM | actives 0.31% (n = 370,000); in the data active means inhibition above about 13%
Target sequence (Q9UBB5 whole entry, looked up, the tested form may be a part): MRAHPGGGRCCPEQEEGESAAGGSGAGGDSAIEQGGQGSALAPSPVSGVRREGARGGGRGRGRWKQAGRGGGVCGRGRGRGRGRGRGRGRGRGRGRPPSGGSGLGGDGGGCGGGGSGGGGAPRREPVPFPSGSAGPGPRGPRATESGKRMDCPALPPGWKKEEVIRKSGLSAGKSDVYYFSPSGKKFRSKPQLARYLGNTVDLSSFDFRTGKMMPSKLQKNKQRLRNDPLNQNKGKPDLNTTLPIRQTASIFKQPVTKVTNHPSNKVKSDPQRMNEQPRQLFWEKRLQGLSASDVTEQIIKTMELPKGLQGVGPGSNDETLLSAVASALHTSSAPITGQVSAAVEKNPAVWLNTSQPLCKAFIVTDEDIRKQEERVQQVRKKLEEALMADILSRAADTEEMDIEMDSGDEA
UHRF1 MBD2 ctr = UHRF1 methylated DNA binding inhibitors, primary screen, counter-screen for MBD2 inhibitor project, biochemical, TR-FRET, human UHRF1, single concentration; E3 ubiquitin-protein ligase UHRF1 (Homo sapiens), Q96T88; UHRF1 binding to methylated oligo; inhibition, % at 4.4 µM; actives 0.75% (n = 370,000); AID 687016, 2013; in the data active means inhibition above about 21%;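 further: UHRF1 SRA domain binding a hemimethylated CpG hairpin DNA probe; 0% = median of test compound wells and 100% = reference inhibitor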
rCAG RNA binder = binders of r(CAG) RNA repeats, primary screen, biochemical, fluorescence. r(CAG) RNA repeat, TO-PRO-1 dye displacement fluorescence. inhibition, % at 3 µM. actives 1.3% (n = 370,000);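 active means inhibition above the plate cutoff, the mean of all test compounds on that plate plus 3 SD, cut at about 35% in these data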;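 further: 0% = DMSO alone and 100% = 100 µM mitoxantrone as full dye displacement; higher means more dye released from RNA so lower well fluorescence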
rCAG bind conf = small molecules binding CAG repeat RNA – biochemical, fluorescence, confirmation | shares compounds with rCAG RNA binder | r(CAG) RNA repeat, TO-PRO-1 dye displacement fluorescence | inhibition, % at 3 µM | actives 70% (n = 4,300);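 active means inhibition above a per-plate cutoff, the mean inhibition of sample wells plus 3 SD, cut at about 35% in these data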;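 further: loss of TO-PRO-1 fluorescence as compound displaces dye from 1x1 AA loop RNA; 0% = DMSO only wells and 100% = 100 µM mitoxantrone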
dCAG dye counter = displacement of TO-PRO-1 from CAG DNA duplex, counter-screen for rCAG RNA repeat binder project, biochemical, fluorescence, TO-PRO-1 dye, d(CAG) DNA oligo; d(CAG) DNA oligo TO-PRO-1 dye displacement; actives 94% (n = 4,300); inhibition, % at 3 µM; shares compounds with rCAG RNA binder;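 active means inhibition above its plate's cutoff, the mean test-well inhibition plus 3 SD, cut at about 4.8% in these data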;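 further: 0% = DNA dye mix with DMSO and 100% = 100 µM mitoxantrone; hits displace the dye from DNA and so lower well fluorescence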
dCAG dye DR = inhibitors of DNA CAG/GTC TO-PRO-1 complex, dose response, counter-screen for rCAG RNA repeat binder project, biochemical, fluorescence, TO-PRO-1 dye. shares compounds with rCAG RNA binder. DNA CAG/GTC duplex TO-PRO-1 dye displacement fluorescence. IC50, µM. actives 20% (n = 250). AID 686960, 2013; in the data active means IC50 below about 10 µM
* hit, by the source's call; i = inactive; · = not tested or not shown.

SMILES | ATG4B inhibitor | CSN inh | LEDGF integ inh | MBD2 inh | UHRF1 MBD2 ctr | rCAG RNA binder | rCAG bind conf | dCAG dye counter | others
O=C(Nc1ccc(OC(F)(F)F)cc1)Nc1c(-c2ccc(F)cc2)nc2ncccn12 | · | · | 5 | -1 | 0 | 8 | · | ·
COc1ccc(CCNC(=O)c2cc3ccccn3n2)cc1 | · | · | 2 | 0 | -1 | -1 | · | ·
COc1cc(/C=C/C(=O)O)ccc1OS(=O)(=O)c1c(C)c(C)cc(C)c1C | -51 | 5 | 2 | 0 | 0 | 56* | 56* | 16*
O=C(NNS(=O)(=O)c1ccccc1[N+](=O)[O-])c1cc2ccccc2cc1O | -17 | 2 | 2 | -4 | -1 | 36* | 18 | 7.6*
CN1C(=O)NC(c2ccccc2)C2=C1CN(c1cccc(C(F)(F)F)c1)C2=O (stereo unspecified) | -13 | 3 | 1 | -6 | 1 | 49* | 3 | 0
O=C(O)c1cc(-c2cccc(Cl)c2)nc2nc(N3CCCCC3)sc12 | -2 | -6 | 0 | 2 | 0 | 46* | 47* | 12* | dCAG dye DR=i
CN(C)[C@H]1CCN(c2ccc3c(c2)O[C@H]2CCN(C2)S3(=O)=O)C1 | · | · | -3 | -2 | 1 | 5 | · | ·
Cc1ccc(S(=O)(=O)/N=C2/NC(=O)/C(=C\c3ccco3)S2)cc1 | 6 | 32 | 8 | -4 | 7 | 69* | 43* | 11*
CCn1c(O)c(C=C2N=c3ccccc3=N2)sc1=S | 2 | 1 | 0 | 3 | 1 | 6 | · | ·
CC(=O)Nc1ccc(S(=O)(=O)Nc2nc3ccccc3nc2N2CCOCC2)cc1 | 1 | 2 | 2 | 3 | -3 | 3 | · | ·
COc1ccc(Br)cc1CNC(=O)CCNC(=O)Cn1ccc2ccccc2c1=O | 8 | -2 | -1 | -5 | -2 | -4 | · | ·
COc1ccc(CN2c3ccccc3C(=O)CS2(=O)=O)cc1OC | · | · | 3 | 2 | 0 | 35* | 13 | 6.5*
COc1ccc(N(CC(=O)Nc2cc(Cl)ccc2OC)S(=O)(=O)c2c(C)[nH]c(=O)[nH]c2=O)cc1 | -9 | -3 | 4 | 2 | 0 | 49* | 39* | 13*
O=S(=O)(Nn1c(O)c(C=C2N=c3ccccc3=N2)sc1=S)c1ccccc1 | -3 | 0 | -3 | 8 | 0 | 89* | 72* | 37*
CCOC(=O)Cn1cc(CN2CCS(=O)(=O)N(Cc3ccc(OC)cc3)C(C(=O)OC)C2)nn1 (stereo unspecified) | · | · | -1 | 11 | 14 | 2 | · | ·
O=C(NCc1ccc(Cl)cc1)O[C@H]1CC[C@@]23CCCN2C(=O)CCC[C@H]3C1 | · | · | -2 | -4 | 2 | · | · | ·
CCOC(=O)COc1ccc(C(C)c2ccc(NC(=O)OC(C)(C)C)cc2)cc1 (stereo unspecified) | · | · | 0 | -2 | -2 | -2 | · | ·
O=C(NCCSc1c[nH]c2ccccc12)c1c(F)cccc1F | -8 | 7 | -2 | 0 | -1 | 2 | · | ·
CC(C)(C)c1ccc(-c2nnc(SCC(=O)c3ccc([N+](=O)[O-])cc3)n2-c2ccc(Cl)cc2)cc1 | · | · | -1 | 1 | -1 | 8 | · | ·
Cc1cc(/C=N/NC(=O)C(O)(c2ccccc2)c2ccccc2)c(C)n1-c1ccc(C(=O)O)cc1 | 18 | 5 | 5 | 4 | 0 | 35* | 28 | 12*
Cc1cc(C)cc(N(CC(=O)Nc2ccc(C(F)(F)F)cc2)S(=O)(=O)c2c(C)[nH]c(=O)[nH]c2=O)c1 | 3 | 2 | -7 | 5 | 13 | 49* | 52* | 16*
O=C(O)c1cccc(S(=O)(=O)N(Cc2ccccc2)c2ccccc2Cl)c1 | -5 | 0 | -2 | 0 | 6 | 30 | · | ·
CN1C2=N[C@H](c3cccc(C(F)(F)F)c3)CC(=O)N2/C(=C\c2ccccc2)[C@H]1c1ccccc1 | · | · | 2 | 3 | 0 | · | · | ·
COc1cc(CNc2cccc3[nH]c(C(F)(F)F)nc23)cc(OC)c1 | -3 | 8 | 0 | 0 | 0 | 44* | 35* | 18*
CCN(CC)C(=O)C(=O)c1cccn1-c1c(Cl)cccc1C#N | -13 | -3 | 1 | -3 | 0 | 36* | 3 | 2
SMILES | ATG4B inhibitor | CSN inh | LEDGF integ inh | MBD2 inh | UHRF1 MBD2 ctr | rCAG RNA binder | rCAG bind conf | dCAG dye counter | others
COC(=O)[C@H](CC(C)C)N(CCCc1cn(Cc2ccc(C)cc2)nn1)S(=O)(=O)c1ccc(F)cc1Br | · | · | 1 | -3 | 7 | -1 | · | ·
C[C@@H]1CN([C@@H](C)CO)S(=O)(=O)c2ccc(/C=C/c3ccccc3)cc2O[C@@H]1CN(C)Cc1ccc(C(=O)O)cc1 | · | -1 | 0 | -4 | -2 | 60* | 66* | 25*
Cc1ccc(Sc2ccc(/C=C3/C(=O)NN(c4ccccc4)C3=O)o2)cc1 | 9 | 11 | 5 | 0 | 9 | 35* | 81* | 46*
CNC(=S)Nc1cc(S(=O)(=O)Nc2cc(Cl)ccc2Cl)ccc1N1CCCC1 | 6 | 5 | -4 | -4 | -1 | 37* | 43* | 19*
O=C(O)/C(=C\c1cccc([N+](=O)[O-])c1)c1ccc(S(=O)(=O)N2CCCCC2)s1 | 13 | 6 | 4 | 1 | 2 | 38* | 44* | 14*
C/C(=N/NC(=O)c1sc(NS(=O)(=O)c2ccccc2)nc1C)c1ccc(F)cc1 | -4 | -3 | -1 | -6 | 2 | 84* | 49* | 15*
COC(=O)[C@]12C[C@H](CC(=O)NCc3cccs3)C(=O)N(Cc3ccc4c(c3)OCO4)C1=C[C@H](C(C)C)O[C@@H]2C1CC1 | · | · | 4 | -1 | -2 | 5 | · | ·
CCN1CCN(Cc2ccc(NC(=O)c3ccc(C)c(NC(=O)c4ccno4)c3)cc2C(F)(F)F)CC1 | 5 | 9 | -2 | 6 | 5 | 2 | · | ·
